# From PubChem
# The list is not random: actives were taken first. Their share in the collection is about 3.2%.
# PRMT1 FP inh: PRMT1 methyltransferase inhibitors, primary screen, biochemical, fluorescence polarization | Protein arginine N-methyltransferase 1 (Homo sapiens), Q99873 | recombinant PRMT1, activity-based probe fluorescence polarization | inhibition, % at 2.79 µM | hit rate 1.3% among 370,000;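 active = inhibition above about 21% made by adding two undisclosed values, limit read from the data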
# HTRA1 inhibitor: HTRA1 serine protease inhibitors, primary screen, biochemical, fluorescence polarization, HTS. Q92743. recombinant HTRA1, FP-rhodamine activity-based probe. inhibition, % at 5.96 µM. hit rate 0.5% among 340,000. AID 504803, 2011; in the data active = inhibition above about 36%;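 note: 0% = enzyme with DMSO and 100% = wells lacking enzyme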
# rCAG RNA binder: binders of r(CAG) RNA repeats, primary screen, biochemical, fluorescence; inhibition, % at 3 µM; hit rate 1.3% among 370,000; AID 651821, 2012; r(CAG) RNA repeat, TO-PRO-1 dye displacement fluorescence;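 active = inhibition above the plate cutoff, the mean of all test compounds on that plate plus 3 SD, cut at about 35% in these data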;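 note: 0% = DMSO alone and 100% = 100 µM mitoxantrone as full dye displacement; higher means more dye released from RNA so lower well fluorescence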
# DAGLB inh: DAGLB lipase inhibitors, primary screen, biochemical, fluorescence, HTS. HEK293T DAGLB membrane lysate, EnzChek fluorogenic substrate. inhibition, % at 5.17 µM. Diacylglycerol lipase-beta (Homo sapiens), Q8NCG7. AID 504411, 2011. hit rate 0.059% among 340,000; in the data active = inhibition above about 34%;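 note: 0% = enzyme with vehicle and 100% = wells lacking enzyme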
# Target sequence (Q8NCG7 whole entry, looked up): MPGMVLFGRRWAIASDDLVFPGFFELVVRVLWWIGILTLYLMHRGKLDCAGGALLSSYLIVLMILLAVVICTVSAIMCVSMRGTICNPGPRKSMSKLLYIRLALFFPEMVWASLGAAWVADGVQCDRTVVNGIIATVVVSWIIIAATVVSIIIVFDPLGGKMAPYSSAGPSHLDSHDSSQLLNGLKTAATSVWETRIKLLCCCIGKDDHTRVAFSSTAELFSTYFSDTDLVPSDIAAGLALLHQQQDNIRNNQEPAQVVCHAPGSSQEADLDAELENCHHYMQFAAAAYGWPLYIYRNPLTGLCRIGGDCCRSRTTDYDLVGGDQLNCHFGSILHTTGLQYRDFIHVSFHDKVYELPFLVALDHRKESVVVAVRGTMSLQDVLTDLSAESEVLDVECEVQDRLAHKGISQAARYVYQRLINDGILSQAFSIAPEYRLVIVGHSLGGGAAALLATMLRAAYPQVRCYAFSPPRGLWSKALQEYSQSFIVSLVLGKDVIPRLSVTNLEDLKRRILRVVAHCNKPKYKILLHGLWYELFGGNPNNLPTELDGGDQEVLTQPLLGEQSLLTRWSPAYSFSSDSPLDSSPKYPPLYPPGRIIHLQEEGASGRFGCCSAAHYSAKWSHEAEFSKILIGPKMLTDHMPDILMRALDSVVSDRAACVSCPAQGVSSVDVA
# mABHD4 FP: ABHD4 inhibitors, primary screen, biochemical, fluorescence polarization, mouse | purified mABHD4, FP-Rh probe fluorescence polarization | inhibition, % at 8.92 µM | hit rate 0.54% among 370,000;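 active = inhibition exceeding the mean over every tested compound plus 3 SD, cut at about 30% in these data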;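 note: 0% = plate median of compound wells and 100% = S159A mutant with DMSO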
#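 system = mouse ABHD4 enzyme, wild type | medium = HEPES pH 7.0, NaCl, Pluronic buffer | also added = FP-Rh probe | incubation = Enzyme–compound pre-incubation 45 min, then probe 60 min, both 25 °C | technique = fluorescence polarization, excitation 525 nm, emission 598 nm, BODIPY TMR filters | controls = S159A mutant high control, sample median low control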
# LEDGF integ inh: blockers of LEDGF/p75-dependent integrase strand transfer – biochemical, TR-FRET, high throughput, primary screen; HIV-1 integrase (with human LEDGF/p75); TR-FRET IN-LEDGF/p75 DNA integration, Eu/Cy5; inhibition, % at 3.7 µM; hit rate 0.64% among 370,000; AID 743269, 2014;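 active = inhibition above the screen-wide mean plus 3 SD, cut at about 13% in these data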;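 note: signal is the Cy5 over europium emission ratio at 671 and 618 nm; 0% = plate median of compound wells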
# IN multimer up: HIV-1 IN multimer formation enhancers, counter-screen for LEDGF/p75 integration inhibitor project, biochemical, TR-FRET; shares compounds with LEDGF integ inh; hit rate 17% among 2,000; activation, % at 7.7 µM; TR-FRET HIV-1 integrase multimerization; in the data active = activation above about 8.9%
# TRFRET interf: TR-FRET optical interference artefacts, confirmation, artefact control for LEDGF/p75-dependent integration inhibitor project, biochemical, HIV-1 IN multimerization | inhibition, % at 7.7 µM | shares compounds with LEDGF integ inh | 2,000 tested, under 10 active | AID 1053135, 2014 | TR-FRET optical interference counterscreen;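 active = inhibition above the mean over all tested compounds plus 3 SD, which no compound reached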;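 note: 0% = integrase with antibodies and DMSO and 100% = antibodies without integrase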
# IN-LEDGF confirm: inhibitors of HIV-1 IN-LEDGF/p75 DNA integration, confirmation, biochemical, TR-FRET. shares compounds with LEDGF integ inh. TR-FRET LEDGF/p75-dependent HIV-1 integration. inhibition, % at 3.7 µM. hit rate 36% among 2,000; in the data active = inhibition above about 14%
# Active calls of the source: *; nt = no result shown.
SMILES,PRMT1 FP inh,HTRA1 inhibitor,rCAG RNA binder,DAGLB inh,mABHD4 FP,LEDGF integ inh,IN multimer up,TRFRET interf,IN-LEDGF confirm
Cc1cccc(NNC(=O)C(=O)NNc2cccc(C)c2)c1,-5,nt,-1,nt,10,5,nt,nt,nt
CCc1nnc(N/N=C\c2ccc(OC(C)=O)c(OC)c2)n1N,-1,7,-1,-3,7,30*,-1,5,-3
O=C(C(O)c1ccc(Br)cc1)N1CCC(Nc2ccc3[nH]ncc3c2)CC1 (configuration not stated),17,nt,5,nt,22,17*,5,-25,1
CCOc1cccc(=O)c2c(C)n(Cc3ccco3)c(C)c12,18,28,15,6,22,31*,1,-5,13
CCOc1cc(/C=N/Nc2nnc(C)n2N)ccc1OC(C)=O,5,-1,-3,1,10,30*,2,-7,4
CCOC(=O)Cc1csc(NC(=O)c2cc3ccccc3o2)n1,-3,-7,2,-3,-2,2,nt,nt,nt
Nn1c(SCC(=O)N2CCCCCC2)nnc1-c1ccncc1,-2,4,1,-1,6,26*,1,-3,1
Cc1ccc2cccc(OC(=O)c3c(F)cccc3Cl)c2n1,-5,nt,2,nt,-2,4,nt,nt,nt
COc1ccc(CNc2ccc(C)cc2)cc1Br,4,-7,-1,-1,-12,3,nt,nt,nt
O=C1CC(c2ccco2)CC(O)=C1C=NCC1NCCc2ccccc21 (configuration not stated),7,23,6,1,8,23*,4,-15,6
O=C(CSc1nccc(=O)[nH]1)N1N=C2/C(=C/c3ccco3)CCCC2C1c1ccco1 (configuration not stated),13,6,27,3,10,37*,2,-9,19*
Cc1cccc(NC2=C(NCCO)C(=O)c3ccccc3C2=O)c1,1,27,-3,16,14,20*,4,-13,0
CCCn1c(NC(=O)c2ccc(C)cc2)nc2ccccc21,7,-6,-1,-8,3,19*,-2,10,22*
O=C(NC(Cc1ccccc1)C(=O)O)/C(=C/c1ccc(Cl)cc1)NC(=O)c1ccccc1 (configuration not stated),-2,-5,15,0,-5,20*,2,-8,15*
Cc1ncc([N+](=O)[O-])n1CC(=O)Nc1cc(Cl)ccc1Cl,1,-7,2,0,6,52*,-1,3,-2
Oc1cccc(/C=N/NC(=S)NCCN2CCOCC2)c1O,5,3,1,-3,14,79*,5,-26,-5
Nc1ccc(N2CCOCC2)c2nonc12,40*,19,4,-20,13,22*,6,-21,8
CC(C)C[C@H]1CN([C@@H](Cc2ccccc2)CN2CCC[C@H]2CN2C(=O)C(=O)NC[C@@H]2Cc2ccccc2)C(=O)C(=O)N1CC1CCCCCC1,-1,nt,3,nt,6,21*,1,-4,1
COc1cc(NC(=S)N2CCN(CCO)CC2)c(OC)cc1Cl,-2,7,3,0,3,0,nt,nt,nt
COc1ccc(-c2ncccc2O)cc1,2,0,0,-1,-7,3,nt,nt,nt
CCOC(=O)c1c(NC(=O)CSc2nnc(CNC(=O)c3ccco3)n2C)sc2c1CCC2,0,-1,0,-1,-5,60*,-1,3,-3
CCS(=O)(=O)N1Cc2ccccc2CC1C(=O)Nc1nc2ccc(C)cc2s1 (configuration not stated),1,-45,6,1,-15,1,nt,nt,nt
CCOC1OC(=O)C(Cl)=C1Nc1ccc(C)cc1C (configuration not stated),-1,6,0,-1,3,-1,nt,nt,nt
O=C(CCO)c1ccc(O)cc1,7,11,9,-1,8,32*,54*,-273,71*
CC1(C)S[C@@H]2[C@H](NC(=O)[C@H](N)c3ccc(O)cc3)C(=O)N2[C@H]1C(=O)O,1,3,24,2,-4,15*,6,-30,43*
SMILES,PRMT1 FP inh,HTRA1 inhibitor,rCAG RNA binder,DAGLB inh,mABHD4 FP,LEDGF integ inh,IN multimer up,TRFRET interf,IN-LEDGF confirm
CO/N=C(\C(=O)N[C@@H]1C(=O)N2C(C(=O)O)=C(COC(N)=O)CS[C@H]12)c1ccco1,8,1,19,-1,3,14*,1,-6,16*
O=C(O)CCCCC1SCC2NC(=O)NC21 (configuration not stated),6,-2,-1,-2,2,70*,-2,9,63*
Cc1cc(C)c(NC(=O)c2ccc3c(c2)NC(=O)C(C)S3)c(C)c1 (configuration not stated),1,-6,3,0,1,-3,nt,nt,nt
O=C(CN1CCN(c2ccc(Cl)cc2)CC1)Nc1cccc(F)c1,-1,-2,-7,-6,1,32*,0,-1,-4
O=C(NCc1ccncc1)C(=O)Nc1ccc2c(c1)OCO2,-2,6,2,2,0,3,nt,nt,nt
Cc1ccc(C(C)C)c(OCC(=O)NNC(=O)Nc2ccccc2)c1,2,-10,-1,-8,-4,2,nt,nt,nt
CN(C)CCSc1nc(-c2ccccc2)nc2c1CCCC2,-2,nt,-6,nt,4,2,nt,nt,nt
Cc1ccnc(N/N=C/c2ccco2)n1,-1,-1,0,2,3,-1,nt,nt,nt
CSc1ccc(C=O)cc1,3,5,0,1,0,-2,nt,nt,nt
CC(C)c1ccc2c(c1)C(c1ccc(N3CCOCC3)cc1)=NNC(c1cccs1)=N2,-1,-12,8,-2,2,-2,nt,nt,nt
